Data set [1] concerns the target T1, Receptor tyrosine-protein kinase erbB-2 (Homo sapiens, UniProt P04626). Kind of data set: Inhibition of ErbB2 kinase.
In data set [2] the target is T1, Receptor tyrosine-protein kinase erbB-2. Kind of data set: Inhibition of Erb2 autophosphorylation by cellular clone 24 assay. Type of data set: functional.
A short description of data set [3]: Lipophilicity, log D of the compound. Type of data set: physicochemical. Conditions: octanol/water.
The target in data set [4] is Epidermal growth factor receptor (Homo sapiens, UniProt P00533).
The nature of data set [5]: Antiproliferative activity against BT474C cells. The format is functional, cell-based. Conditions: Homo sapiens.
Data set [6] relates to KB. In words: Antiproliferative activity against human KB cells.
The subject of data set [7] is KB. Kind of data set: Effect on growth of human KB cells.
For data set [8], the target named is Vascular endothelial growth factor receptor 2 (Homo sapiens, UniProt P35968). Kind of data set: Inhibition of Kdr.
The target in data set [9] is Proto-oncogene tyrosine-protein kinase Src (Homo sapiens, UniProt P12931). Kind of data set: Inhibition of Src.
The nature of data set [10]: Volume of distribution at steady state in Alderley Park mouse at 2 mg/kg, iv and 5 mg/kg, po. The following applies: in vivo, read-out: Vdss. The format is ADME, organism-based. The method, boiled down: (§1)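 Pharmacokinetics after intravenous dosing at 2 mg/kg and oral dosing at 5 mg/kg in immunocompetent female Alderley Park mice and in female Alderley Park rats. Male Alderley Park beagles received 50 mg iv and 250 mg p.o.; dog figures are means. AUC is AUC0-24 taken from the oral dose.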

For data set [11], the system named is Mus musculus. In words: AUC (0 to 24 hrs) in Alderley Park mouse at 5 mg/kg, po. Further details: time < 24 hr, dose 5 mg/kg, route oral. The following applies: in vivo. The format is ADME, organism-based, Plasma. The method, boiled down:
as §1

For data set [12], the system named is Mus musculus. Kind of data set: Bioavailability in Alderley Park mouse at 2 mg/kg, iv and 5 mg/kg, po. Type of data set: ADME, organism-based. Conditions: in vivo. The method, boiled down:
as §1

Data set [13] can be described thus: Volume of distribution at steady state in Alderley Park rat at 2 mg/kg, iv and 5 mg/kg, po. Type of data set: ADME, organism-based. Conditions: in vivo, read-out: Vdss. The method, boiled down:
as §1

Data set [14] can be described thus: Clearance in Alderley Park rat at 2 mg/kg, iv and 5 mg/kg, po. Type of data set: ADME, organism-based. The following applies: in vivo. An outline of the steps:
as §1

The nature of data set [15]: AUC (0 to 24 hrs) in Alderley Park rat at 5 mg/kg, po. The format is ADME, organism-based. The arrangement: time < 24 hr, dose 5 mg/kg, route oral. The following applies: plasma. An outline of the steps: as §1
Data set [16] is described as follows: Bioavailability in Alderley Park rat at 2 mg/kg, iv and 5 mg/kg, po. The format is ADME, organism-based. Conditions: in vivo. The method, boiled down:
as §1

Data set [17] can be described thus: Volume of distribution at steady state in Alderley Park Beagle dog at 50 mg/kg, iv and […], po. The format is ADME, organism-based, Canis lupus familiaris. Conditions: in vivo, read-out: Vdss. The method, boiled down:
as §1

For data set [18], the system named is Canis familiaris. In words: AUC (0 to 24 hrs) in Alderley Park Beagle dog at […], po. The format is ADME, organism-based, Canis lupus familiaris, Plasma. The arrangement: time < 24 hr, route oral. Conditions: in vivo. An outline of the steps:
as §1

Data set [19] concerns Canis familiaris. In words: Bioavailability in Alderley Park Beagle dog at 50 mg/kg, iv and […], po. The following applies: in vivo. The format is ADME, organism-based, Canis lupus familiaris. An outline of the steps:
as §1

A short description of data set [20]: Plasma concentration in mouse at 50 mg/kg, po after 2 hrs. The format is ADME, organism-based. Further details: dose 50 mg/kg, route oral. An outline of the steps:
(§2)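 Female mice were given a single oral dose of 50 mg/kg without ABT. Total plasma concentration was measured at 2, 4, 6, 16 and 24 h, and AUC was derived.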

A short description of data set [21]: Plasma concentration in mouse at 50 mg/kg, po in presence of 1-aminobenzotriazole after 2 hrs. Further details: dose 50 mg/kg, route oral. Type of data set: ADME, organism-based.
Data set [22] can be described thus: Plasma concentration in mouse at 50 mg/kg, po in presence of 1-aminobenzotriazole after 4 hrs. Type of data set: ADME, organism-based. Further details: dose 50 mg/kg, route oral.
Data set [23] can be described thus: Plasma concentration in mouse at 50 mg/kg, po in presence of 1-aminobenzotriazole after 6 hrs. Type of data set: ADME, organism-based. The arrangement: dose 50 mg/kg, route oral.
Data set [24] in a line: Plasma concentration in mouse at 50 mg/kg, po in presence of 1-aminobenzotriazole after 16 hrs. The format is ADME, organism-based. Further details: dose 50 mg/kg, route oral.
A short description of data set [25]: Plasma concentration in mouse at 50 mg/kg, po in presence of 1-aminobenzotriazole after 24 hrs. Type of data set: ADME, organism-based. The arrangement: dose 50 mg/kg, route oral.
The test system of data set [26] is Mus musculus. In words: AUC in mouse at 50 mg/kg, po. The format is ADME, organism-based, Plasma. Further details: dose 50 mg/kg, route oral. The following applies: in vivo. The method, boiled down: as §2
The nature of data set [27]: AUC in mouse at 50 mg/kg, po in presence of 1-aminobenzotriazole. The format is ADME, organism-based. The arrangement: dose 50 mg/kg, route oral. Conditions: plasma.
The test system of data set [28] is Phospholipidosis. In words: In vivo phospholipidosis in rat after 14 days at 600 mg/kg dose q.d. The format is ADME, organism-based. The arrangement: dose 600 mg/kg. Conditions: 336 h. The method, boiled down:
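Rat toxicology study lasting 14 days with once-daily dosing at up to 600 mg/kg, examined for phospholipidosis.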

In data set [29] the test system is BT474C. Kind of data set: Antitumor activity against human BT474C cells xenografted mouse at 50 mg/kg, po qd for 21 days. Type of data set: functional, organism-based. Further details: dose 50 mg/kg. In general terms: A xenograft is tissue or cells of one species grown in another, often human tumour cells in immunodeficient mice.
Data set [30] relates to BT474C. Kind of data set: Antitumor activity against human BT474C cells xenografted mouse at 50 mg/kg, po bid for 21 days. The format is functional, organism-based. The arrangement: dose 50 mg/kg.
Data set [31] concerns Mus musculus. In words: Inhibition of erbB2 phosphorylation in human BT474C cells xenografted mouse at 50 mg/kg, po bid for 21 days. Type of data set: functional. The following applies: 504 h.
Data set [32] deals with LoVo. In words: Growth inhibition of LoVo cells xenografted in mouse at 50 mg/kg, po bid. The format is functional, organism-based. The arrangement: dose 50 mg/kg. The following applies: Homo sapiens. An outline of the steps: (§3)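 LoVo xenografts in mice were dosed orally at 50 mg/kg b.i.d. Tumour growth and tumour phospho-EGFR were assessed.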
In data set [33] the test system is Mus musculus. In words: Inhibition of phospho-EGFR in LoVo cells xenografted mouse at 50 mg/kg, po bid. Type of data set: functional, organism-based. Further details: dose 50 mg/kg. An outline of the steps:
as §3

In data set [34] the test system is LoVo. In words: Growth inhibition of LoVo cells xenografted in rat at 300 mg/kg, po qd. The following applies: Homo sapiens.
For data set [35], the system named is Rattus norvegicus. In words: Inhibition of phospho-EGFR in LoVo cells xenografted rat at 300 mg/kg, po qd.
The subject of data set [36] is Mus musculus. In words: Inhibition of erbB2 phosphorylation in human BT474C cells xenografted mouse at 50 mg/kg, po.

The source made the active and inactive calls. No cut-off for these calls is given here.

T1 sequence (P04626 whole entry): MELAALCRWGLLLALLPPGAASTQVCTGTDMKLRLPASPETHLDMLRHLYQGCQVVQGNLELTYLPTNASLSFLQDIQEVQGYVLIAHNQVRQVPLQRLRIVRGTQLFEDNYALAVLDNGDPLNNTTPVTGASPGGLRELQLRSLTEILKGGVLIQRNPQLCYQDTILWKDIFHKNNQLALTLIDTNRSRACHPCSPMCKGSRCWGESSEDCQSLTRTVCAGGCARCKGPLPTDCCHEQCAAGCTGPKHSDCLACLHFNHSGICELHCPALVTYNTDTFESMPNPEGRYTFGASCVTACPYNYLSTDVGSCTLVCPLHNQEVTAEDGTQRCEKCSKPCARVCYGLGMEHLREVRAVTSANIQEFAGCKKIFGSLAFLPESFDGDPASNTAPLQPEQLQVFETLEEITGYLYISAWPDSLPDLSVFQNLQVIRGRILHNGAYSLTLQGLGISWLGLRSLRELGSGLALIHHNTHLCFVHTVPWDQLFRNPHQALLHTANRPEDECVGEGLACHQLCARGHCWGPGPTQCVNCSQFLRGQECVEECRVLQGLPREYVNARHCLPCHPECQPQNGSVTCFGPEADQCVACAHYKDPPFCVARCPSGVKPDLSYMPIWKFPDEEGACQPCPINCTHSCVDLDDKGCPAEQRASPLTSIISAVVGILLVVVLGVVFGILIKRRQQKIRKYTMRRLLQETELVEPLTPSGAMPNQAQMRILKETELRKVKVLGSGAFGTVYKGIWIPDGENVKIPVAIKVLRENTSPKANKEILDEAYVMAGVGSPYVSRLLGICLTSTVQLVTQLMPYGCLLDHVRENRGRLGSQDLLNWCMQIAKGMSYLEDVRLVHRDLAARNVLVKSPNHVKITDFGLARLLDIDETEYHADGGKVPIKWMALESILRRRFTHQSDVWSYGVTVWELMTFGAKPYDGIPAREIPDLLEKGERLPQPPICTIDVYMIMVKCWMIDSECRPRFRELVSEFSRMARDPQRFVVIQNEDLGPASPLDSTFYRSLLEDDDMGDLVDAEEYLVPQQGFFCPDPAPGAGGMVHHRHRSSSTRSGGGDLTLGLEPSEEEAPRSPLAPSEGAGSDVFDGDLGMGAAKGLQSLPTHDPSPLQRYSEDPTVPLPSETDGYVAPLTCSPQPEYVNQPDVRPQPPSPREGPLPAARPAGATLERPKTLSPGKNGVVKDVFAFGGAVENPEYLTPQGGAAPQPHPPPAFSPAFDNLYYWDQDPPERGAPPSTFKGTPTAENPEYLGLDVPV
Epidermal growth factor receptor, sequence (P00533 whole entry): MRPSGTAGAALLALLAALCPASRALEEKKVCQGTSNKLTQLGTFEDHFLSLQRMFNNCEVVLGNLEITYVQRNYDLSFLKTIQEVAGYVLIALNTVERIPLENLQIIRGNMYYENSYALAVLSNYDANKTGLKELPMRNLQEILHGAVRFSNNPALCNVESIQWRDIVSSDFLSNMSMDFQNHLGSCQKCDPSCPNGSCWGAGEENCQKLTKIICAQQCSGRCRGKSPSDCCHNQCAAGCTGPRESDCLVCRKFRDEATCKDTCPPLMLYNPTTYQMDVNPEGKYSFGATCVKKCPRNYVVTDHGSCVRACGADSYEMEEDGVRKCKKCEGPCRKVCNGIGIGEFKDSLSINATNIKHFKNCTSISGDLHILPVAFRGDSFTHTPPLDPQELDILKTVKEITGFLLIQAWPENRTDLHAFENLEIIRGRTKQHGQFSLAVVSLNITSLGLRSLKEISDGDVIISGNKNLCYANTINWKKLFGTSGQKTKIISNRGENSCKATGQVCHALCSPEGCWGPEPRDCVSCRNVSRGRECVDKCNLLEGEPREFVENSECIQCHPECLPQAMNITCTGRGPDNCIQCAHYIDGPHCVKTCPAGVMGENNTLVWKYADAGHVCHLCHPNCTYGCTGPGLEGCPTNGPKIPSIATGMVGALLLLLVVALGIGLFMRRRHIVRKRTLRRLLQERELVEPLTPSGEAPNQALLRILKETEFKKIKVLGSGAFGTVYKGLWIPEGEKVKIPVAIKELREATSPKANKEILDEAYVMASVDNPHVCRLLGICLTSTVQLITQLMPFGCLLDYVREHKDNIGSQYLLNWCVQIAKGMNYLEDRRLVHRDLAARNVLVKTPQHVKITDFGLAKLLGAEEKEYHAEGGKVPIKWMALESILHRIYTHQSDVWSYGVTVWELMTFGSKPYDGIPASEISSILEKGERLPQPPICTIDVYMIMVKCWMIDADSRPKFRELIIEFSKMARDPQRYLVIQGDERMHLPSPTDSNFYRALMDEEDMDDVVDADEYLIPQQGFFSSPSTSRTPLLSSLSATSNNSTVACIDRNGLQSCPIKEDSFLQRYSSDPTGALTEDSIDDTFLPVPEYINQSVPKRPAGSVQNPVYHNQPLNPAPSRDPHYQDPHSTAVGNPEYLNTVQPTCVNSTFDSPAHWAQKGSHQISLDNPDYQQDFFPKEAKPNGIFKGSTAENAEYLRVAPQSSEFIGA
Vascular endothelial growth factor receptor 2, sequence (P35968 whole entry): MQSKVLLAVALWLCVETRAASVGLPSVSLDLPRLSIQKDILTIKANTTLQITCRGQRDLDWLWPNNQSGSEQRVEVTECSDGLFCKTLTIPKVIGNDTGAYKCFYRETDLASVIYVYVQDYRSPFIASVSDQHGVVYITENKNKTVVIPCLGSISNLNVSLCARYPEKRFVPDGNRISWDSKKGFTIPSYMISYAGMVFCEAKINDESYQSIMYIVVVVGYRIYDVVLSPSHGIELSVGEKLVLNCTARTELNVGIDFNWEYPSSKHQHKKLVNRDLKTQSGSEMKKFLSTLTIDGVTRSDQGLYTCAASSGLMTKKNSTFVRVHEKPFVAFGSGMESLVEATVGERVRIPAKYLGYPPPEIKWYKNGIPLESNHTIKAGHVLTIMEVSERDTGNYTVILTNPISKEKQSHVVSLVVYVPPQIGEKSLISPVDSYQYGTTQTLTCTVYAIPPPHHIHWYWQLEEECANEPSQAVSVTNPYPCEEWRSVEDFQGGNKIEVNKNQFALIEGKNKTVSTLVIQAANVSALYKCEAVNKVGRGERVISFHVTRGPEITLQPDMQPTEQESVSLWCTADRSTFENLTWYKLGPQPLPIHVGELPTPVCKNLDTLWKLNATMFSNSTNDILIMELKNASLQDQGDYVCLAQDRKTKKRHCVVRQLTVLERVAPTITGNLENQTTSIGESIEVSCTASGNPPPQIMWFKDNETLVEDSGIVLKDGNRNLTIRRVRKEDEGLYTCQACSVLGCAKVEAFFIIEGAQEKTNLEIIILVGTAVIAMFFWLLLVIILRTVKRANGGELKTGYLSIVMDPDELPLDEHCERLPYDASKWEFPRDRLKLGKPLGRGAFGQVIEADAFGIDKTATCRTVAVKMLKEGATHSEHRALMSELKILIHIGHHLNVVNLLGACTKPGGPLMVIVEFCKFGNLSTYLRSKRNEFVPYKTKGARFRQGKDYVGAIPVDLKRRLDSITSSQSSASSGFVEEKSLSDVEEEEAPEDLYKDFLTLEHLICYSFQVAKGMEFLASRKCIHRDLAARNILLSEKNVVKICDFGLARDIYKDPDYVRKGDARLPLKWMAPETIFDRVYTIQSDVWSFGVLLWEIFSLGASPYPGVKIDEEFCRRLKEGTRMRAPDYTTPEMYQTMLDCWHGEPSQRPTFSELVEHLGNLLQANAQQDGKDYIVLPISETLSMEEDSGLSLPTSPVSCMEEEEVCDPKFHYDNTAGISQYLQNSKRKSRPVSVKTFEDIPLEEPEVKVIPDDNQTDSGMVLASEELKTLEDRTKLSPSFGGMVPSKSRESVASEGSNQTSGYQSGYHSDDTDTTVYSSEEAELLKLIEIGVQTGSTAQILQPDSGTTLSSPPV
Proto-oncogene tyrosine-protein kinase Src, sequence (P12931 2-536 limits assumed): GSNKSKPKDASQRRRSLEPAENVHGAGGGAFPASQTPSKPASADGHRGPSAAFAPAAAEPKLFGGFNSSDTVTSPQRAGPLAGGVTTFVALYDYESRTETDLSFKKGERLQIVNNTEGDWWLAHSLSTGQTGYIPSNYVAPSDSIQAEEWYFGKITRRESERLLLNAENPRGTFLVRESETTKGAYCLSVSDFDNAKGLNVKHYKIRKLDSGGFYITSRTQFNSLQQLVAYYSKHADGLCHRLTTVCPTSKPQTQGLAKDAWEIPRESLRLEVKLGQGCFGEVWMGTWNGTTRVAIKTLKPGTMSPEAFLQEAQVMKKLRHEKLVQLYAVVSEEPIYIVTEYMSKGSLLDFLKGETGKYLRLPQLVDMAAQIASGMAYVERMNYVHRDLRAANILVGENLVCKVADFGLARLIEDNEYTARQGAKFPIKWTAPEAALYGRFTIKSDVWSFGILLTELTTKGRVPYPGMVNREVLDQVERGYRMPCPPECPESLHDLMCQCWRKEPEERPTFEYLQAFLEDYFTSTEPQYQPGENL

Usually IC50 stands for the concentration that gives 50% inhibition. By logD is commonly meant lipophilicity at a set pH, counting ionised and neutral species. Low values mean a more hydrophilic compound, high ones a more lipophilic compound. As for `O=C(CO)N1CCC[C@H]1COc1cccc2ncnc(Nc3ccc(OCc4ccccn4)c(Cl)c3)c12`, the IC50 in data set [1] worked out at 2 nM; in [2] it was 259 nM; in [4], 327 nM. Also, in data set [3], the logD was 3.

As for `C[C@H](CN(C)C(=O)CO)Oc1cccc2ncnc(Nc3ccc(OCc4ccccn4)c(Cl)c3)c12`, the half-maximal inhibitory concentration (IC50) in data set [1] is < 2 nM; in data set [2] it was 11 nM; in data set [5] it was 34 nM; in [6], 141 nM; in data set [7] it was 6940 nM; in [4] it was 2 nM. Moreover, the log distribution coefficient (logD) in data set [3] stood at 3.

As a reminder, the AUC is concentration integrated over time. The AUC(0-t) is the area under the concentration-time curve up to a stated or last time point. As usually defined, the bioavailability is the share of a dose that reaches the circulation, judged against a reference dose that is usually intravenous. High values mean good availability, low ones poor availability. A word on the inhibition in vivo: it is how much of the control response was suppressed. For the compound `CN(CCOc1cccc2ncnc(Nc3ccc(OCc4ccccn4)c(Cl)c3)c12)C(=O)CO`, the IC50 is 4 nM in [1]; 43 nM in data set [2]; > 1000 nM in data set [8]; > 1000 nM in data set [9]; 130 nM in [5]; 621 nM in [6]. For the same compound, the IC50 in data set [7] was found to be 8140 nM; in data set [4], 35 nM. Besides, the logD in [3] was 3. Also, the Vd in data set [10] was determined as 0.7 L/kg; in data set [13] it was 0.9 L/kg; in [17], 1 L/kg. The AUC in data set [11] was found to be 0.02 µM·h; in [18] it was 32 µM·h; in data set [26], 0.89 µM·h; in data set [27] it was 99 µM·h. Besides, the F is reported as 4% in data set [12] and 51% in data set [19]. The clearance in data set [14] was found to be 10 mL/min/kg. In addition, the AUC(0-t) at 24 h in data set [15] was found to be 5.5 µM·h. Further, the bioavailability in data set [16] amounted to 32%. The results for the concentration at 2 h in [20] and in data set [21] were 0.35 µM and 16.5 µM, respectively. The concentration at 4 h in data set [22] was determined as 13.8 µM. Moreover, the concentration at 6 h in data set [23] stood at 6.3 µM. In data set [24], the concentration at 16 h was 0.026 µM. Also, the concentration at 24 h in data set [25] came out at 0.007 µM. The Phospholipidosis result in [28] is on record as “Not Active”. Also, the result in [29] and in data set [30] was Active. The inhibition in vivo at 50 mg/kg in [31] and in [36] was 70% throughout. Moreover, the outcome in data set [32], in [33], in data set [34] and in data set [35] was inactive.

For the compound `C[C@@H](CN(C)C(=O)CO)Oc1cccc2ncnc(Nc3ccc(OCc4ccccn4)c(Cl)c3)c12`, the half-maximal inhibitory concentration (IC50) turned out to be 22 nM in [1], 291 nM in [2] and 191 nM in [4]. In [3], this compound returned a pH-dependent lipophilicity (logD) of 3.

Regarding `O=C(CO)N1CCC[C@@H]1COc1cccc2ncnc(Nc3ccc(OCc4ccccn4)c(Cl)c3)c12`, the values for the concentration for half-maximal inhibition (IC50) in [1], in data set [2] and in [4] were < 2 nM, 147 nM and 97 nM, respectively. For the same compound, the logD in data set [3] was 3.

As to `C[C@@H](COc1cccc2ncnc(Nc3ccc(OCc4ccccn4)c(Cl)c3)c12)N(C)C(=O)CO`, the 50% inhibitory concentration (IC50) in [1] was found to be 19 nM; in data set [2] it was 131 nM; in data set [4], 2580 nM. This compound also gave a pH-dependent lipophilicity (logD) in [3] of 3.

Consider `C[C@H](COc1cccc2ncnc(Nc3ccc(OCc4ccccn4)c(Cl)c3)c12)N(C)C(=O)CO`, for which the IC50 in [1] was < 2 nM; in data set [2], 11 nM; in data set [4], 3 nM. In [3], this compound gave a log distribution coefficient (logD) of 3.

These data come from ChEMBL document CHEMBL1140495, “Neutral 5-substituted 4-anilinoquinazolines as potent, orally active inhibitors of erbB2 receptor tyrosine kinase” (Bioorg Med Chem Lett, 2007).
